Here are results for 13 molecules from ChEMBL document CHEMBL1154890, “Synthesis, cytotoxicity, antiviral activity and interferon inducing ability of 6-(2-aminoethyl)-6H-indolo[2,3-b]quinoxalines” (Eur J Med Chem, 2010).

The structures appear in SMILES notation.

Data set [1] is described as follows: Selectivity index, CC50 for mouse L929 cells to IC50 for Vesicular stomatitis virus treated 24 hrs before viral infection. In kind it is functional. The procedure, abridged: (§1)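 SI = CC₅₀/IC₅₀ for each cell line and each regimen (treatment 24 h before or immediately after VSV infection). For CC₅₀, the medium on EPT or L929 monolayers was replaced with maintenance medium containing 5% newborn calf serum plus compound at 1–1000. After 24–48 h at 37 °C, 5% CO₂, cells were stained with 0.5% crystal violet in 70% ethanol and read at 540/620. CC₅₀ is the concentration giving 50% monolayer destruction.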

The test system of data set [2] is Vesicular stomatitis virus. Put plainly: Antiviral activity against Vesicular stomatitis virus infected in mouse L929 cells assessed as inhibition of virus-induced cytopathic effect treated immediately after viral infection measured after 24 hrs. In kind it is functional, organism-based. Conditions: L929, 24 h. The procedure, abridged: (§2)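 VSV grown in EPT or L929 cells to about 10⁶ ID₅₀/0.1 mL. Compounds in serial double dilution were added to cell monolayers at 37 °C, 5% CO₂, either 24 h before infection (preventive) or immediately after it (therapeutic). VSV was then added and cultures held 24 h. Cytopathic effect was scored microscopically. IC₅₀ is reported as −lg molar concentration giving 50% inhibition of cytopathic action, with confidence interval at P < 0.05.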
For orientation: Cytopathic effects are the visible damage that an infection or toxin causes in cultured cells.

A short description of data set [3]: Induction of IFN activity in pig EPT cells assessed as interferon titer at 1.5 uM after 24 hrs by microscopical method. In kind it is functional, Sus scrofa. Summed up:
(§3)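 Compounds were added to murine fibroblast L929 or piglet testicular EPT cells. Supernatant was taken after 24 and 48 h at 37 °C, 5% CO₂. IFN titers in the supernatant were then determined on L929 and EPT cell cultures.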

Data set [4] relates to L929. The experiment in a line: Induction of IFN activity in mouse L929 cells assessed as interferon titer at 1.1 uM after 24 hrs by microscopical method. The class given is functional. The procedure, abridged: as §3
Data set [5] is described as follows: Selectivity index, CC50 for mouse L929 cells to IC50 for Vesicular stomatitis virus treated immediately after viral infection. In kind it is functional. The procedure, abridged: as §1
Data set [6] is described as follows: Selectivity index, CC50 for […] EPT cells to IC50 for Vesicular stomatitis virus treated immediately after viral infection. In kind it is functional. Summed up: as §1
Data set [7] in a line: (§4) Cytotoxicity against mouse L929 cells after 24 to 48 hrs. Conditions: L929 cells. The class given is cell-based. Summed up: (§5)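 Monolayers at 37 °C, 5% CO₂; growth medium (L929: Eagle's MEM, EPT: Medium 199; both with 10% calf embryo serum and kanamycin, plus glutamine for L929) replaced by maintenance medium with 5% newborn calf serum holding compound at 1–1000. Read at 24–48 h after 0.5% crystal violet/70% ethanol staining, 540/620 nm. CC₅₀ = 50% monolayer destruction, given as −lg (M), confidence interval at P < 0.05.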

Data set [8] has as its system Vesicular stomatitis virus. Put plainly: Antiviral activity against Vesicular stomatitis virus in EPT cells assessed as inhibition of virus-induced cytopathic effect treated 24 hrs before viral infection measured after 24 hrs. In kind it is functional, organism-based. Summed up: as §2
The subject of data set [9] is Vesicular stomatitis virus. Put plainly: Antiviral activity against Vesicular stomatitis virus in mouse L929 cells assessed as inhibition of virus-induced cytopathic effect treated 24 hrs before viral infection measured after 24 hrs. In kind it is functional, organism-based. The procedure, abridged: as §2
Data set [10] is described as follows: Cytotoxicity against pig EPT cells after 24 to 48 hrs. The class given is cell-based, Sus scrofa. Conditions: for CC50: EPT cells; for pCC50: ept. The procedure, abridged: as §5
Data set [11] is described as follows: Selectivity index, CC50 for pig EPT cells to IC50 for Vesicular stomatitis virus treated 24 hrs before viral infection. In kind it is functional. The procedure, abridged: as §1
The subject of data set [12] is Vesicular stomatitis virus. Put plainly: Antiviral activity against Vesicular stomatitis virus infected in EPT cells assessed as inhibition of virus-induced cytopathic effect treated immediately after viral infection measured after 24 hrs. In kind it is functional, organism-based. Summed up:
as §2

Data set [13] is described as follows: Ratio of tilorone CC50 for […] EPT cells to IC50 for Vesicular stomatitis virus treated 24 hrs before viral infection over compound CC50 for […] EPT cells to IC50 for Vesicular stomatitis virus treated 24 hrs before viral infection.
Data set [14] relates to L929. The data set is described as §4. The class given is cell-based. Conditions: l929. The procedure, abridged: as §5

By IC50 is commonly meant the concentration that gives 50% inhibition. In general, CC50 refers to the concentration at which the toxic effect on the cells reaches its halfway point. Low values mean greater toxicity to the cells, high ones lower toxicity to the cells. As to `CCCN(CCC)CCn1c2ccccc2c2nc3ccccc3nc21`, the “Ratio CC50/IC50” value in data set [1] is recorded as 169; in [5], 158; in data set [6], 23; in data set [11], 55. The IC50 was 3.55 µM in data set [2], 2.69 µM in data set [8], 1.29 µM in [9] and 6.61 µM in data set [12]. The Activity amounted to 32 in data set [3] and 8 in the data set with L929 [4]. Further, the CC50 in data set [7] is 219 µM; in [10], 148 µM.
Usually pCC50 stands for −log10 of the CC50, conventionally taken in molar units. Take `CC1CCN(CCn2c3ccccc3c3nc4ccccc4nc32)CC1`: the “Ratio CC50/IC50” value is given as 358 in data set [1], 78 in data set [5], 142 in [6] and 1783 in data set [11]. Besides, the IC50 in data set [2] is 2.29 µM; in data set [8] it was 1.58 µM; in data set [9] it was 1.62 µM; in [12] it was 20 µM. The Activity came to 32 in [3] and 8 with L929 [4]. For the same molecule, the Ratio in data set [13] amounted to 20. The molecule also had a CC50 in data set [7] of 575 µM. The molecule further registered a pCC50 in data set [10] of 2.55.
For `CC1CCCCN1CCn1c2ccccc2c2nc3ccccc3nc21` (stereo unspecified), the “Ratio CC50/IC50” value in data set [1] is recorded as 185; in data set [5], 74; in data set [6] it was 98; in data set [11], 149. The IC50 in [2] is 1.91 µM; in [8] it was 2.63 µM; in [9] it was 1.26 µM; in [12] it was 4.07 µM. The Activity (in [3]; with L929 [4]) was 32 each time. The CC50 is 234 µM in [7] and 398 µM in data set [10].
Regarding `c1ccc2nc3c(nc2c1)c1ccccc1n3CCN1CCCCCC1`, the “Ratio CC50/IC50” value in data set [1] stood at 110; in [5], 62; in data set [6] it was 17; in [11], 49. In addition, the IC50 in data set [2] is 3.8 µM; in data set [8] it was 2.69 µM; in data set [9], 1.29 µM; in [12], 7.94 µM. The Activity stood at 32 in data set [3] and 64 in the data set with L929 [4]. Moreover, the CC50 in [7] was 145 µM; in data set [10] it was 132 µM.
For `CCN(CC)CCOc1ccc2c(c1)C(=O)c1cc(OCCN(CC)CC)ccc1-2.Cl.Cl` [TILORONE HYDROCHLORIDE], the “Ratio CC50/IC50” value came to 80 in data set [1], 10 in [5], 10 in data set [6] and 80 in data set [11]. The IC50 in [2] is 13.8 µM; in data set [8] it was 1.32 µM; in data set [9] it was 1.45 µM; in data set [12], 13.5 µM. The Activity (in [3]; in the data set with L929 [4]) was 32 throughout. Further, the CC50 in [7] was 112 µM; in [10], 107 µM.
Take `CN1CCN(CCn2c3ccccc3c3nc4ccccc4nc32)CC1`: the “Ratio CC50/IC50” value came out at 71 in data set [1], 46 in data set [5], 17 in data set [6] and 57 in [11]. Further, the 50% inhibitory concentration (IC50) in [2] is 4.79 µM; in data set [8], 1.45 µM; in data set [9], 1.38 µM; in data set [12], 4.68 µM. For the same molecule, the Activity in [3] is on record as 32; in the data set with L929 [4], 4. In addition, the CC50 is 97.7 µM in data set [7] and 81.3 µM in [10].
Consider `c1ccc2nc3c(nc2c1)c1ccccc1n3CCN1CCOCC1`, for which the “Ratio CC50/IC50” value in data set [1] turned out to be 659; in data set [5], 17; in data set [11] it was 1258. Besides, the IC50 is 4.47 µM in data set [2], 1.62 µM in data set [8] and 1.62 µM in [9]. The Activity in [3] is recorded as 16; with L929 [4], 8. Further, the Ratio in data set [13] stood at 15. Also, the pCC50 in the data set on L929 [14] was 2.97; in data set [10] it was 2.69.
For the molecule `CCCCN(C)CCn1c2ccccc2c2nc3ccccc3nc21`, the “Ratio CC50/IC50” value in data set [1] is 388; in data set [5] it was 41; in [6], 43; in data set [11] it was 68. Besides, the IC50 in data set [2] was 2.34 µM; in data set [8], 3.02 µM; in data set [9], 1.45 µM; in data set [12], 4.79 µM. Moreover, the Activity in data set [3] is 32; with L929 [4], 16. Moreover, the CC50 in data set [7] was 562 µM; in data set [10], 204 µM.
For `c1ccc2nc3c(nc2c1)c1ccccc1n3CCN1CCCCC1`, the “Ratio CC50/IC50” value was 132 in [1], 224 in [5], 164 in [6] and 323 in [11]. Moreover, the IC50 in data set [2] is 2.57 µM; in data set [8] it was 2.88 µM; in [9] it was 1.35 µM; in data set [12] it was 5.62 µM. In addition, the Activity in data set [3] is reported as 32; in the data set with L929 [4] it was 64. In addition, the results for the CC50 in data set [7] and in data set [10] were 178 µM and 933 µM, respectively.
Regarding `c1ccc2nc3c(nc2c1)c1ccccc1n3CCN1CCCC1`, the “Ratio CC50/IC50” value worked out at 59 in data set [1], 468 in data set [5], 40 in [6] and 60 in data set [11]. The IC50 in data set [2] is 2.24 µM; in data set [8] it was 2.69 µM; in data set [9], 1.32 µM; in data set [12], 4.07 µM. Also, the Activity in [3] was found to be 64; with L929 [4] it was 32. Moreover, the CC50 in data set [7] was 75.9 µM; in [10] it was 162 µM.
Take `CCCCN(CC)CCn1c2ccccc2c2nc3ccccc3nc21`: the “Ratio CC50/IC50” value in data set [1] came to 54; in data set [5], 27; in [6], 6; in data set [11], 6. The IC50 in data set [2] is 3.39 µM; in [8], 13.2 µM; in [9], 3.16 µM; in data set [12], 13.2 µM. Moreover, the Activity (in data set [3]; with L929 [4]) was 8 in each case. The CC50 is 174 µM in data set [7] and 83.2 µM in data set [10].
With `CCN(CC)CCn1c2ccccc2c2nc3ccccc3nc21`, the “Ratio CC50/IC50” value was determined as 499 in data set [1], 79 in [5], 76 in data set [6] and 139 in data set [11]. Further, the IC50 in data set [2] is 2.19 µM; in data set [8], 3.39 µM; in data set [9], 1.29 µM; in [12], 6.17 µM. Also, the Activity in data set [3] was determined as 32; in the data set with L929 [4], 64. Also, the results for the CC50 in data set [7] and in [10] were 646 µM and 457 µM, respectively.
For the molecule `CN(C)CCn1c2ccccc2c2nc3ccccc3nc21`, the “Ratio CC50/IC50” value came to 63 in [1], 58 in data set [5], 9 in data set [6] and 56 in data set [11]. The IC50 in data set [2] was 11.2 µM; in data set [8], 1.45 µM; in data set [9] it was 1.45 µM; in [12] it was 9.55 µM. Further, the Activity in data set [3] amounted to 32; in the data set with L929 [4], 16. The CC50 in data set [7] was 91.2 µM; in data set [10], 81.3 µM.
